Reference: ChEMBL document CHEMBL1127751, “Novel Asp32-replacement tetrapeptide analogues as potent and selective CCK-A agonists” (J Med Chem, 1994)
pIC50: −log10 of the molar value. Starred links: 1 amine or outer side, 2 acyl side, 3 side chain; linkers in the order of their positions; H or OH if unused. Non-standard residues stand in square brackets, D forms with d. Residues, ends and D or L forms follow the SMILES beside them. Groups on a side chain read outwards from the residue. ξ: configuration not given here. *: point of attachment. NMeF = CN[C@@H](Cc1ccccc1)C(=O)O; ξW = NC(Cc1c[nH]c2ccccc12)C(=O)O; NH(2-Me-phenyl) = Cc1ccccc1N*; ξNMeF = CNC(Cc1ccccc1)C(=O)O; β3hP = O=C(O)C[C@@H]1CCCN1; ξF = NC(Cc1ccccc1)C(=O)O; Boc = CC(C)(C)OC(=O)*; CO = O=C([*:1])[*:2]; Sar = CNCC(=O)O

What was measured:
[1] = target: T1, Cholecystokinin receptor type A (Cavia porcellus, UniProt Q63931); assay: Concentration that inhibited 50% of specific binding of [125I]Bolton-Hunter CCK-8 binding in guinea pig pancreas
T1 sequence (Q63931 whole entry): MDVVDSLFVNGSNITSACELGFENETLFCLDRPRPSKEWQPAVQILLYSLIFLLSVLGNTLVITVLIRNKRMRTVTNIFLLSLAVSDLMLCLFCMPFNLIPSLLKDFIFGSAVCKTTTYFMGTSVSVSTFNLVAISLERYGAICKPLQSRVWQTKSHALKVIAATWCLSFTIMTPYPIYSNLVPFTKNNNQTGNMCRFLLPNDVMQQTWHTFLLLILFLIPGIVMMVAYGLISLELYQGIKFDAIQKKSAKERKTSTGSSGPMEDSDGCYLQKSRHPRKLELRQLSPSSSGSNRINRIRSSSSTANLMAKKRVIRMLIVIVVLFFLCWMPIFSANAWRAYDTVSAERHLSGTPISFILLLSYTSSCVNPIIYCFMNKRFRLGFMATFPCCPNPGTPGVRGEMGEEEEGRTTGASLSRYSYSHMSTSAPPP

[2] = target: T2, Cholecystokinin receptor type A (Cavia porcellus) (UniProt Q63931); assay: Percent response in PI hydrolysis relative to maximal response elicited by CCK-8 in guinea pig at 10e-6 M
T2 sequence (whole entry): T1 sequence (Q63931 whole entry)

[3] = system: Cholecystokinin receptor type B (Cavia porcellus); assay: Percent inhibition of specific [125I]Bolton-Hunter CCK-8 binding in guinea pig cortex at 10e-6 M
Rattus norvegicus = species on record: Rattus norvegicus; assay: Dose required to reduce food intake by 50% in rats; assay type: functional
Outline: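 Rats dosed intraperitoneally in nmol/kg, with 7–8 animals per group in each experiment. Food intake was compared with vehicle controls. The dose reducing intake by 50% was calculated from the dose–response data and reported with an interval.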

pIC50 [1]	PI hydrolysis [2] [%]	inhibition [3] [%]	SMILES	ED50 (Rattus norvegicus) [µmol/kg]
7.57	47	9	Cc1ccccc1NC(=O)NCCCC[C@H](NC(=O)C(Cc1c[nH]c2ccccc12)NC(=O)OC(C)(C)C)C(=O)NCCC(=O)N(C)C(Cc1ccccc1)C(N)=O (stereo not given in full)	–
5.92	5	6	Cc1ccccc1NC(=O)NCCCC[C@H](NC(=O)C(Cc1c[nH]c2ccccc12)NC(=O)OC(C)(C)C)C(=O)NCCCCCC(=O)NC(Cc1ccccc1)C(N)=O (stereo not given in full)	–
–	24	5	Cc1ccccc1NC(=O)NCCCC[C@H](NC(=O)C(Cc1c[nH]c2ccccc12)NC(=O)OC(C)(C)C)C(=O)N(C)CC(=O)NC(Cc1ccccc1)C(N)=O (stereo not given in full) (Boc-[ξW]K([CO-NH(2-Me-phenyl)])[Sar][ξF]-NH2)	–
7.57	67	11	Cc1ccccc1NC(=O)NCCCC[C@H](NC(=O)C(Cc1c[nH]c2ccccc12)NC(=O)OC(C)(C)C)C(=O)NCCCC(=O)N(C)C(Cc1ccccc1)C(N)=O (stereo not given in full)	–
7.21	61	14	Cc1ccccc1NC(=O)NCCCC[C@H](NC(=O)C(Cc1c[nH]c2ccccc12)NC(=O)OC(C)(C)C)C(=O)N(C)CCC(=O)NC(Cc1ccccc1)C(N)=O (stereo not given in full)	–
–	33	–	Cc1ccccc1NC(=O)NCCCC[C@H](NC(=O)C(Cc1c[nH]c2ccccc12)NC(=O)OC(C)(C)C)C(=O)N(C)CC(=O)N(C)C(Cc1ccccc1)C(N)=O (stereo not given in full) (Boc-[ξW]K([CO-NH(2-Me-phenyl)])[Sar][ξNMeF]-NH2)	–
6.62	68	–	Cc1ccccc1NC(=O)NCCCC[C@H](NC(=O)C(Cc1c[nH]c2ccccc12)NC(=O)OC(C)(C)C)C(=O)N1CCC[C@H]1CC(=O)NC(Cc1ccccc1)C(N)=O (stereo partly drawn) (Boc-[ξW]K([CO-NH(2-Me-phenyl)])[β3hP][ξF]-NH2)	–
8.15	36	–	Cc1ccccc1NC(=O)NCCCC[C@H](NC(=O)C(Cc1c[nH]c2ccccc12)NC(=O)OC(C)(C)C)C(=O)N(C)CCC(=O)N(C)C(Cc1ccccc1)C(N)=O (stereo not given in full)	–
–	28	0	Cc1ccccc1NC(=O)NCCCC[C@H](NC(=O)C(Cc1c[nH]c2ccccc12)NC(=O)OC(C)(C)C)C(=O)NCC(=O)N(C)C(Cc1ccccc1)C(N)=O (stereo not given in full) (Boc-[ξW]K([CO-NH(2-Me-phenyl)])G[ξNMeF]-NH2)	–
5.93	7	7	Cc1ccccc1NC(=O)NCCCC[C@H](NC(=O)C(Cc1c[nH]c2ccccc12)NC(=O)OC(C)(C)C)C(=O)NCCCCC(=O)N(C)C(Cc1ccccc1)C(N)=O (stereo not given in full)	–
7.77	92	13	Cc1ccccc1NC(=O)NCCCC[C@H](NC(=O)C(Cc1c[nH]c2ccccc12)NC(=O)OC(C)(C)C)C(=O)N1CCC[C@H]1CC(=O)N(C)C(Cc1ccccc1)C(N)=O (stereo partly drawn) (Boc-[ξW]K([CO-NH(2-Me-phenyl)])[β3hP][ξNMeF]-NH2)	–
6.12	1	8	Cc1ccccc1NC(=O)NCCCC[C@H](NC(=O)C(Cc1c[nH]c2ccccc12)NC(=O)OC(C)(C)C)C(=O)N1CCC(=O)N(C(Cc2ccccc2)C(N)=O)CC1 (stereo not given in full)	–
6.41	8	11	Cc1ccccc1NC(=O)NCCCC[C@H](NC(=O)C(Cc1c[nH]c2ccccc12)NC(=O)OC(C)(C)C)C(=O)N(C)CCCC(=O)NC(Cc1ccccc1)C(N)=O (stereo not given in full)	–
5.88	4	–	Cc1ccccc1NC(=O)NCCCC[C@H](NC(=O)C(Cc1c[nH]c2ccccc12)NC(=O)OC(C)(C)C)C(=O)NCCCCCC(=O)N(C)C(Cc1ccccc1)C(N)=O (stereo not given in full)	–
6.58	–	–	Cc1ccccc1NC(=O)NCCCC[C@H](NC(=O)[C@H](Cc1c[nH]c2ccccc12)NC(=O)OC(C)(C)C)C(=O)N(C)CC(=O)N[C@@H](Cc1ccccc1)C(N)=O (Boc-WK([CO-NH(2-Me-phenyl)])[Sar]F-NH2)	–
–	17	14	Cc1ccccc1NC(=O)NCCCC[C@H](NC(=O)C(Cc1c[nH]c2ccccc12)NC(=O)OC(C)(C)C)C(=O)NCC(=O)NC(Cc1ccccc1)C(N)=O (stereo not given in full) (Boc-[ξW]K([CO-NH(2-Me-phenyl)])G[ξF]-NH2)	–
6.04	–	–	Cc1ccccc1NC(=O)NCCCC[C@H](NC(=O)[C@H](Cc1c[nH]c2ccccc12)NC(=O)OC(C)(C)C)C(=O)NCC(=O)N[C@@H](Cc1ccccc1)C(N)=O (Boc-WK([CO-NH(2-Me-phenyl)])GF-NH2)	–
6.13	9	11	Cc1ccccc1NC(=O)NCCCC[C@H](NC(=O)C(Cc1c[nH]c2ccccc12)NC(=O)OC(C)(C)C)C(=O)NCCCC(=O)NC(Cc1ccccc1)C(N)=O (stereo not given in full)	–
6.85	–	–	Cc1ccccc1NC(=O)NCCCC[C@H](NC(=O)[C@H](Cc1c[nH]c2ccccc12)NC(=O)OC(C)(C)C)C(=O)NCC(=O)N(C)[C@@H](Cc1ccccc1)C(N)=O (Boc-WK([CO-NH(2-Me-phenyl)])G[NMeF]-NH2)	–
7.72	64	4	Cc1ccccc1NC(=O)NCCCC[C@H](NC(=O)C(Cc1c[nH]c2ccccc12)NC(=O)OC(C)(C)C)C(=O)N(C)CCCC(=O)N(C)C(Cc1ccccc1)C(N)=O (stereo not given in full)	–
7.80	89	39	Cc1ccccc1NC(=O)NCCCC[C@H](NC(=O)C(Cc1c[nH]c2ccccc12)NC(=O)OC(C)(C)C)C(=O)N[C@@H]1CC(=O)N([C@@H](Cc2ccccc2)C(N)=O)C1 (stereo not given in full)	0.03
7.08	–	–	Cc1ccccc1NC(=O)NCCCC[C@H](NC(=O)[C@H](Cc1c[nH]c2ccccc12)NC(=O)OC(C)(C)C)C(=O)N(C)CC(=O)N(C)[C@@H](Cc1ccccc1)C(N)=O (Boc-WK([CO-NH(2-Me-phenyl)])[Sar][NMeF]-NH2)	–
6.90	16	–	Cc1ccccc1NC(=O)NCCCC[C@H](NC(=O)C(Cc1c[nH]c2ccccc12)NC(=O)OC(C)(C)C)C(=O)NCCC(=O)NC(Cc1ccccc1)C(N)=O (stereo not given in full)	–
5.74	2	–	Cc1ccccc1NC(=O)NCCCC[C@H](NC(=O)C(Cc1c[nH]c2ccccc12)NC(=O)OC(C)(C)C)C(=O)NCCCCC(=O)NC(Cc1ccccc1)C(N)=O (stereo not given in full)	–
